Measured values from ChEMBL document CHEMBL1132449, “Pyrroloquinoxaline derivatives as high-affinity and selective 5-HT(3) receptor agonists: synthesis, further structure-activity relationships, and biological studies” (J Med Chem, 1999).

Experiments:
[1] = molecular target: T1, Serotonin 3 (5-HT3) receptor (Rattus norvegicus, UniProt P35563+Q9JJ16); test: Binding affinity against 5-hydroxytryptamine 3 (5-HT3) receptor from rat cortical homogenate using [3H]zacopride as radioligand
T1 sequence (P35563 whole entry): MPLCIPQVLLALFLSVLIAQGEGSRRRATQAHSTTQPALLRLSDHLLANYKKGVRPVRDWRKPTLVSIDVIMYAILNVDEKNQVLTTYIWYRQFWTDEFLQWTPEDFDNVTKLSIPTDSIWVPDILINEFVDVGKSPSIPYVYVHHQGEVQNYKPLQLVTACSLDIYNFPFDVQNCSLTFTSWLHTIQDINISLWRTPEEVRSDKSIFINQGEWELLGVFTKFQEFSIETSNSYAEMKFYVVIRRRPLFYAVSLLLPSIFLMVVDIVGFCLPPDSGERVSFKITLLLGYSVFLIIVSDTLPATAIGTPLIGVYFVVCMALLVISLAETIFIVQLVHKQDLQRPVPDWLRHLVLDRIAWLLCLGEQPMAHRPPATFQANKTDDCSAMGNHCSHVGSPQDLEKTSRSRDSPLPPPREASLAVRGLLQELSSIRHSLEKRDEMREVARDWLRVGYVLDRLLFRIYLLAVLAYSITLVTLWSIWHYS
T1 sequence (Q9JJ16 whole entry): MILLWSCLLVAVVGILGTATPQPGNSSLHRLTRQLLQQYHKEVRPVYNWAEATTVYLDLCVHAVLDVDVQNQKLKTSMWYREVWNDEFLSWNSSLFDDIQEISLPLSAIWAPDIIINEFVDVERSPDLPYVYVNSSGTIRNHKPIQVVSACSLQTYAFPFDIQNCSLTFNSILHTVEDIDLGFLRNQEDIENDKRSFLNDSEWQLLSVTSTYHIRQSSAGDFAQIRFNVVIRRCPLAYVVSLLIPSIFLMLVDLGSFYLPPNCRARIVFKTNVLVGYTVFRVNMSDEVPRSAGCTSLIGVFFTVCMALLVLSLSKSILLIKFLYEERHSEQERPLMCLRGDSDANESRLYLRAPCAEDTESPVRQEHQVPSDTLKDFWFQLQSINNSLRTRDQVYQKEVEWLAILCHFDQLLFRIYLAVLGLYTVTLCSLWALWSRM
In short: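 Male rat cortices, stored at -80 °C, were homogenized in ice-cold 25 mM Tris HCl pH 7.4 and spun at 50000g. Membranes were preincubated 10 min at 37 °C, washed, and resuspended with 10 µM pargyline (10 mg tissue/sample). They were incubated with 0.4 nM (final) [3H]zacopride for 30 min at 25 °C, filtered through PEI-treated GF/B and counted. IC50 came from dose-inhibition curves, mean ± SEM of three determinations.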

[2] = molecular target: Serotonin 3 (5-HT3) receptor; test: Effective concentration against 5-Hydroxytryptamine 3 receptor by measuring [14C]guanidinium uptake on NG108-15 cells.; format: functional, cell-based
NG108-15 [3] = test: The compound was tested for efficacy against 5-Hydroxytryptamine 3 receptor by measuring [14C]guanidinium uptake on NG108-15 cells.; A = Agonist; format: functional, cell-based; conditions: filed as agonist
In short: (§1)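 NG108-15 cells, grown 2 days, were washed in HEPES saline pH 7.4. They were exposed 10 min at 37 °C to buffer (135 mM NaCl, 10 mM guanidinium) with […] [14C]guanidinium, 1 mM 5-HT, […] and/or 8 drug concentrations. Cells were washed in ice-cold choline buffer, dissolved in NaOH and counted by scintillation. Assays run in triplicate.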

[4] = The compound was tested for brain to plasma partition in rat; format: ADME, organism-based; conditions: brain and plasma, read-out: AUC ratio
In short: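 Male CD-COBS rats (175-200 g) received hydrochloride salts in saline i.v. at 5 mg/kg and were killed 60, 120 and 180 min after dosing. Plasma and brain levels were measured by HPLC-UV (254 nm) after liquid-liquid or solid-phase extraction with an internal standard. The ratio is brain-to-plasma AUC_t, 2-3 rats per point.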

NG108-15 [5] = test: The compound was tested for efficacy against 5-Hydroxytryptamine 3 receptor by measuring [14C]guanidinium uptake on NG108-15 cells; PA=Partial agonist; format: functional, cell-based; conditions: filed as partial agonist; in short: as §1
[6] = molecular target: T2, 5-hydroxytryptamine receptor 1A (Rattus norvegicus, UniProt P19327); test: The compound was tested for the binding affinity against 5-hydroxytryptamine 1A receptor using [3H]8-OH-DPAT as radioligand.
T2 sequence (P19327 whole entry): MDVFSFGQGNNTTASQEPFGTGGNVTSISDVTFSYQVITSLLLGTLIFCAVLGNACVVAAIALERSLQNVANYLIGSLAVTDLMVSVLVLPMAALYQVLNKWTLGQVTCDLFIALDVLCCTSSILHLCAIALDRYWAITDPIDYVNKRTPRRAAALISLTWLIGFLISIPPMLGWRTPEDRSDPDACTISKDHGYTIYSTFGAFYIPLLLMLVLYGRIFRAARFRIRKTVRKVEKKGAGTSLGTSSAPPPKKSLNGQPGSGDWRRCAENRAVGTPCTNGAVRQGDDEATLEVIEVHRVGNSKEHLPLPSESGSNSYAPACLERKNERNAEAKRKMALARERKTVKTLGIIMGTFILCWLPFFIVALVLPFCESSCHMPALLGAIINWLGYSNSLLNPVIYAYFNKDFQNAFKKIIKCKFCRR

[7] = molecular target: 5-hydroxytryptamine receptor 1B (Rattus norvegicus, UniProt P28564); test: The compound was tested for the binding affinity against 5-hydroxytryptamine 1B receptor using [3H]5-HT as radioligand.
[8] = molecular target: 5-hydroxytryptamine receptor 2A (Rattus norvegicus, UniProt P14842); test: The compound was tested for the binding affinity against 5-hydroxytryptamine 2A receptor using [3H]ketanserin as radioligand.
[9] = molecular target: T3, 5-hydroxytryptamine receptor 2C (Rattus norvegicus, UniProt P08909); test: The compound was tested for the binding affinity against 5-hydroxytryptamine 2C receptor using [3H]Mesulergine as radioligand.
T3 sequence (P08909 whole entry): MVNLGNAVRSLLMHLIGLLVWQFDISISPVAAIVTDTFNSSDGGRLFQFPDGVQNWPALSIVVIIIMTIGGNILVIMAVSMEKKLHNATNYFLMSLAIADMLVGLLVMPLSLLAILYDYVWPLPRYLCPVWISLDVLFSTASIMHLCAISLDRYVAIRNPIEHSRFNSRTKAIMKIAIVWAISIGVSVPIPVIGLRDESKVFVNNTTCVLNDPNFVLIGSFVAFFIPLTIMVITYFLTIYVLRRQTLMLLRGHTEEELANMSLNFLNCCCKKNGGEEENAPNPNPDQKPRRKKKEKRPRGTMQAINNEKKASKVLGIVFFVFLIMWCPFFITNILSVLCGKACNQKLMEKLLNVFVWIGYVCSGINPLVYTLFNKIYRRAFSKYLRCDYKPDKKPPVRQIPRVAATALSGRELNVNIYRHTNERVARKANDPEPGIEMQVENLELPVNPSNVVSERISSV

[10] = molecular target: T1, Serotonin 3 (5-HT3) receptor; test: The compound was tested for binding affinity against 5-hydroxytryptamine 3 receptor from NG108-15 cells using [3H]zacopride as radioligand; format: cell-based
In short: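 NG108-15 cells were grown in DMEM with 10% inactivated FCS plus HAT at 37 °C, 10% CO2, harvested by shaking and pelleted. About 420 000 cells/sample in 50 mM Tris HCl pH 7.5 with 25 mM NaCl were incubated with 0.4 nM (final) [3H]zacopride for 60 min at 25 °C, then filtered and counted. IC50 is mean ± SEM of three determinations.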

[11] = molecular target: T1, Serotonin 3 (5-HT3) receptor; test: The compound was tested for the binding affinity against 5-hydroxytryptamine 3 receptor using [3H]zacopride as radioligand.; format: protein-complex assay
[12] = molecular target: 5-hydroxytryptamine receptor 4 (Cavia porcellus, UniProt O70528); test: The compound was tested for the binding affinity against 5-hydroxytryptamine 4 receptor using [3H]GR-113808 as radioligand.
Sequence of 5-hydroxytryptamine receptor 4 (O70528 whole entry): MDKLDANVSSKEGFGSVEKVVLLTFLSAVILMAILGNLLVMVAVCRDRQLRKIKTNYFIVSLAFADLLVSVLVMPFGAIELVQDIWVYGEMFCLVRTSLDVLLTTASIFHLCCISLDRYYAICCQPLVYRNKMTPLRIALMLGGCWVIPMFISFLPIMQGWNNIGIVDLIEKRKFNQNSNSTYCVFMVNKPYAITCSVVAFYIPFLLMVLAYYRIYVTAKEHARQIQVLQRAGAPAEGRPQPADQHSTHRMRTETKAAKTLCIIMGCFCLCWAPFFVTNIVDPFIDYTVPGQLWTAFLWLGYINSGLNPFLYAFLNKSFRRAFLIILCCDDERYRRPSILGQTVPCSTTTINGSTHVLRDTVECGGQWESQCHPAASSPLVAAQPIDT

Sequence of 5-hydroxytryptamine receptor 2A (P14842 whole entry): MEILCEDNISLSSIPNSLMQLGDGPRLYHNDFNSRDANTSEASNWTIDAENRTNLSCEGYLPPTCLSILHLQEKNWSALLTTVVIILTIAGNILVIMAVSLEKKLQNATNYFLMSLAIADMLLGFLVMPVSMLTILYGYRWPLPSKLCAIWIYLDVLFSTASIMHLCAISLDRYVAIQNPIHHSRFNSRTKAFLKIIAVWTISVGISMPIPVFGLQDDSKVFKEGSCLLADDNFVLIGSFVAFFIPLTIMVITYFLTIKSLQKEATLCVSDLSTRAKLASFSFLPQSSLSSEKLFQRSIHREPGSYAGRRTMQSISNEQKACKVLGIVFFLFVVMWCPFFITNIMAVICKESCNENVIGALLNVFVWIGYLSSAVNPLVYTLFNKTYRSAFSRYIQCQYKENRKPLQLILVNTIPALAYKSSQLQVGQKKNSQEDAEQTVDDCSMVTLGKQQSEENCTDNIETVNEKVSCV
Sequence of 5-hydroxytryptamine receptor 1B (P28564 whole entry): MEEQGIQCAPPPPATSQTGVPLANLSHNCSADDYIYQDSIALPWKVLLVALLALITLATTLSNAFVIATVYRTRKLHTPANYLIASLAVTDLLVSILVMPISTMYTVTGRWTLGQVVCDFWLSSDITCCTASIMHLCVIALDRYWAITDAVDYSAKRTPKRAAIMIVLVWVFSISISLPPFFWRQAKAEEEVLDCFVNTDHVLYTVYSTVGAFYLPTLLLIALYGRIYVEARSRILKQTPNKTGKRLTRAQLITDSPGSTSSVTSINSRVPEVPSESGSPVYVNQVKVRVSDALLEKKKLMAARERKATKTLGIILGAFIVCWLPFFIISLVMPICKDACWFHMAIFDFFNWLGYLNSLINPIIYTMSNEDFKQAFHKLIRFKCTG

## CN1CCN(C2=NC=CN3CCN=C23)CC1
[1]
  IC50: 3650 nM

## Cc1cc2nc(N3CCN(Cc4ccccc4)CC3)c3cccn3c2cc1C
[1]
  IC50: 44 nM

## CN1CCN(c2nc3ccccc3n3ccnc23)CC1
[1]
  IC50: 3.8 nM
[2]
  EC50: 15 nM
NG108-15 [3]
  Efficacy: Agonist

## N#CCN1CCN(c2nc3cccc(F)c3n3cccc23)CC1
[1]
  IC50: 3800 nM
[4]
  Kp: 0.1

## CN1CCN(c2nc3cc(O)ccc3n3cccc23)CC1
[1]
  IC50: 0.67 nM
[2]
  EC50: 1.6 nM
NG108-15 [3]
  Efficacy: Agonist

## c1ccc(CN2CCN(c3nc4cccnc4n4cccc34)CC2)cc1
[1]
  IC50: 2.3 nM
[2]
  EC50: 32 nM
NG108-15 [5]
  Efficacy: Partial agonist

## c1csc(CN2CCN(c3nc4cccnc4n4cccc34)CC2)c1
[6]
  Ki: > 10 µM
[7]
  Ki: 3.98 µM
[8]
  Ki: 1580 nM
[9]
  Ki: > 10000 nM
[10]
  IC50: 6.4 nM
[1]
  IC50: 3.6 nM
[11]
  Ki: 3.16 nM
[12]
  Ki: > 10 µM

## Cc1[nH]c2ccc(O)cc2c1CCN
[11]
  Ki: 200 nM

## Cc1cccc2nc(N3CCN(Cc4ccc(Br)s4)CC3)c3cccn3c12
[1]
  IC50: 104 nM

## Fc1cccc2nc(N3CCN(CC4N=NN=N4)CC3)c3cccn3c12
[1]
  IC50: 690 nM

## Cc1cccc2nc(N3CCN(Cc4ccccc4)CC3)c3cccn3c12
[1]
  IC50: 8.8 nM
[2]
  EC50: 12 nM
NG108-15 [3]
  Efficacy: Agonist

## Fc1ccc2c(c1)nc(N1CCN(Cc3ccccc3)CC1)c1cccn12
[1]
  IC50: 13 nM
[2]
  EC50: 4.2 nM
NG108-15 [5]
  Efficacy: Partial agonist

## OCCN1CCN(c2nc3cccnc3n3ccnc23)CC1
[1]
  IC50: 38 nM

## Cc1cc2nc(N3CCNCC3)c3cccn3c2cc1C
[1]
  IC50: 113 nM

## CN1CCN(c2nc3cc(Cl)c(Cl)cc3n3cccc23)CC1
[1]
  IC50: 97 nM

## Cc1cc2nc(N3CCN(C)CC3)c3cccn3c2cc1C
[1]
  IC50: 30 nM

## CN1CCN(c2nccn3cccc23)CC1
[1]
  IC50: 1930 nM

## CN1CCN(c2nc3cccnc3n3cccc23)CC1
[10]
  IC50: 5.4 nM
[1]
  IC50: 1 nM

## Fc1ccc2c(c1)nc(N1CCN(Cc3ccco3)CC1)c1cccn12
[1]
  IC50: 11 nM
[2]
  EC50: 6.6 nM
NG108-15 [5]
  Efficacy: Partial agonist

## Fc1ccc2c(c1)nc(N1CCN(Cc3ccc(Br)o3)CC1)c1cccn12
[1]
  IC50: 148 nM

## Clc1cc2nc(N3CCN(Cc4ccccc4)CC3)c3cccn3c2cc1Cl
[1]
  IC50: 118 nM

## Fc1ccc2c(c1)nc(N1CCN(Cc3cccs3)CC1)c1cccn12
[1]
  IC50: 12 nM

## CN1CCN(c2nc3cc(F)ccc3n3cccc23)CC1
[2]
  EC50: 3 nM
NG108-15 [3]
  Efficacy: Agonist

## O=C(O)CN1CCN(c2nc3cccc(F)c3n3cccc23)CC1
[1]
  IC50: 920 nM

## Cc1ccc2c(c1)nc(N1CCNCC1)c1cccn12
[1]
  IC50: 16.4 nM

## CN1CCN(c2nc3cc(F)ccc3n3ccnc23)CC1
[1]
  IC50: 5.2 nM
[2]
  EC50: 7.2 nM
NG108-15 [3]
  Efficacy: Agonist

## c1ccc2nc(N3CCNCC3)ccc2c1 [QUIPAZINE]
[8]
  Ki: 794 nM
[9]
  Ki: 316 nM
[1]
  IC50: 3.8 nM
[11]
  Ki: 6.31 nM
NG108-15 [5]
  Efficacy: Partial agonist

## OCCN1CCN(c2nc3cc(F)ccc3n3cccc23)CC1
[1]
  IC50: 2.6 nM
[2]
  EC50: 2.4 nM
NG108-15 [3]
  Efficacy: Agonist

## c1cnc2nc(N3CCNCC3)c3cccn3c2c1
[1]
  IC50: 3.1 nM

## CN1CCN(c2nc3ccccc3c3ccnn23)CC1
[1]
  IC50: 1.6 nM
[2]
  EC50: 2.7 nM
NG108-15 [3]
  Efficacy: Agonist

## CN1CCN(c2nc3cccnc3n3ccnc23)CC1
[1]
  IC50: 6.6 nM

## CN1[C@@H]2CC[C@H]1C[C@@H](OC(=O)c1cc(Cl)cc(Cl)c1)C2 [BEMESETRON]
[1]
  IC50: 97 nM

## c1csc(CN2CCN(c3nc4ccccc4n4cccc34)CC2)c1
[1]
  IC50: 22 nM

## CN1CCN(c2nc3cc(OCc4ccccc4)ccc3n3cccc23)CC1
[1]
  IC50: 225 nM

## Fc1cccc2nc(N3CCN(Cc4ccc5ccccc5c4)CC3)c3cccn3c12
[1]
  IC50: 780 nM
[4]
  Kp: 2.8

## CN1CCN(c2nc3cc(C#N)ccc3n3cccc23)CC1
[1]
  IC50: 104 nM

## Cc1ccc2c(c1)nc(N1CCN(Cc3ccccc3)CC1)c1cccn12
[1]
  IC50: 24 nM

## Fc1cccc2nc(N3CCN(Cc4cccs4)CC3)c3cccn3c12
[1]
  IC50: 60 nM
